# Measurements as given in PMC6210075 (ACS Omega, 2018).
# Assays:
# [1] = biological target: T1, human sEH (Homo sapiens, UniProt P34913); assay: sEH fluorescent inhibition assay; format: biochemical
# T1 sequence (P34913 1-555): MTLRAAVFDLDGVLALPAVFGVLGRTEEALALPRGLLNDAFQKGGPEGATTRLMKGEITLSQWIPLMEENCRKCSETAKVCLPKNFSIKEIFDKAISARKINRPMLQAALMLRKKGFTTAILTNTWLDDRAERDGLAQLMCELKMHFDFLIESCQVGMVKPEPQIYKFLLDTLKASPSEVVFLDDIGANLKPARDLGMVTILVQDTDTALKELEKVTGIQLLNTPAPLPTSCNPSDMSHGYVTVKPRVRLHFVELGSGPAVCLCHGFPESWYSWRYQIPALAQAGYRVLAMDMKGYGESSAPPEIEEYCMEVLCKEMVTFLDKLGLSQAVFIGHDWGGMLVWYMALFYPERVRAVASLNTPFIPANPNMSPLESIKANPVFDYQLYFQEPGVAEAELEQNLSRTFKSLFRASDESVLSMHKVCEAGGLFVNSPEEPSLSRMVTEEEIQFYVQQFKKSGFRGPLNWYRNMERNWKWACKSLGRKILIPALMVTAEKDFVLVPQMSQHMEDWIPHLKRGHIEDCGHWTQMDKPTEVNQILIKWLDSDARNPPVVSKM
# [2] = biological target: T2, human FAAH (Homo sapiens, UniProt O00519); assay: Ki and kinact determination on FAAH; format: biochemical
# T2 sequence (O00519 1-579): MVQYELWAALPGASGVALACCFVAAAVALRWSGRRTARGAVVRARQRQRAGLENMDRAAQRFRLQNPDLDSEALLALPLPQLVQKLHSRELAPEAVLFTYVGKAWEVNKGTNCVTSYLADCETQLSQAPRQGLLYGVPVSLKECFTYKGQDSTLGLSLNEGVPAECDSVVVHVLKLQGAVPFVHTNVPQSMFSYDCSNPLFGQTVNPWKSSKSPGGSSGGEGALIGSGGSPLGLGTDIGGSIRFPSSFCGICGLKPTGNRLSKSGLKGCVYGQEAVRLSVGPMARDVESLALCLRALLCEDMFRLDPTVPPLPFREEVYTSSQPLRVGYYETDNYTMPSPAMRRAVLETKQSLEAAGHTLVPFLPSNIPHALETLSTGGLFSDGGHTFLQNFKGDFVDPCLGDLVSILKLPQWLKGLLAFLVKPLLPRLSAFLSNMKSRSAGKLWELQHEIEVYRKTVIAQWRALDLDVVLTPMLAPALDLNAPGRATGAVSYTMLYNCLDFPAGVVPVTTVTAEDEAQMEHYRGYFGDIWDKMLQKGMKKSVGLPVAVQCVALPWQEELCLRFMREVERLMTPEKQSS
# Procedure, shortened: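 Crude baculovirus-expressed recombinant FAAH (High Five cell S9 fraction in 50 mM Tris/HCl pH 8.0, 1 mM CHAPS, 10% glycerol). OMP (100 μM final) was mixed with a range of test compound concentrations and held 5 min at 37 °C.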
# [3] = biological target: T3, serine hydrolases (Mus musculus, UniProt O08914); assay: Activity-based protein profiling; format: biochemical; conditions: mouse brain tissue homogenate, inhibitor 20 µM
# T3 sequence (O08914 1-579): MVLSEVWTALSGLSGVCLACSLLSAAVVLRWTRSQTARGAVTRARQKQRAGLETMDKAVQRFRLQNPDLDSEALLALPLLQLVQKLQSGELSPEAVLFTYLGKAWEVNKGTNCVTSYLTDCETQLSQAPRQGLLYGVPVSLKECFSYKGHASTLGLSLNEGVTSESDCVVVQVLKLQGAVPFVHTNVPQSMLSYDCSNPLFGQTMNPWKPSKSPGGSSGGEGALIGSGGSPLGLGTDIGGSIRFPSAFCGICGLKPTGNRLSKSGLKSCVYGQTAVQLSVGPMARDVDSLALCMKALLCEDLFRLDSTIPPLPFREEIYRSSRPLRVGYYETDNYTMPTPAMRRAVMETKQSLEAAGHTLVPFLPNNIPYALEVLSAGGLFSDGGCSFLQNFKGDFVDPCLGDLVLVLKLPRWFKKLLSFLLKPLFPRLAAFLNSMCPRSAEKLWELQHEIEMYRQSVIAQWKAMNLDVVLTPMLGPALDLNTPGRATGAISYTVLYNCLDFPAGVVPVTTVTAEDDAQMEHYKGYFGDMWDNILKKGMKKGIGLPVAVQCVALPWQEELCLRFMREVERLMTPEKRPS
# [4] = system: serine hydrolases; assay: Activity-based protein profiling; format: biochemical, mouse; conditions: mouse liver tissue homogenate, inhibitor 20 µM
# [5] = biological target: T4, mouse sEH (Mus musculus, UniProt P34914); assay: sEH fluorescent inhibition assay, recombinant mouse sEH; format: biochemical
# T4 sequence (P34914 1-554): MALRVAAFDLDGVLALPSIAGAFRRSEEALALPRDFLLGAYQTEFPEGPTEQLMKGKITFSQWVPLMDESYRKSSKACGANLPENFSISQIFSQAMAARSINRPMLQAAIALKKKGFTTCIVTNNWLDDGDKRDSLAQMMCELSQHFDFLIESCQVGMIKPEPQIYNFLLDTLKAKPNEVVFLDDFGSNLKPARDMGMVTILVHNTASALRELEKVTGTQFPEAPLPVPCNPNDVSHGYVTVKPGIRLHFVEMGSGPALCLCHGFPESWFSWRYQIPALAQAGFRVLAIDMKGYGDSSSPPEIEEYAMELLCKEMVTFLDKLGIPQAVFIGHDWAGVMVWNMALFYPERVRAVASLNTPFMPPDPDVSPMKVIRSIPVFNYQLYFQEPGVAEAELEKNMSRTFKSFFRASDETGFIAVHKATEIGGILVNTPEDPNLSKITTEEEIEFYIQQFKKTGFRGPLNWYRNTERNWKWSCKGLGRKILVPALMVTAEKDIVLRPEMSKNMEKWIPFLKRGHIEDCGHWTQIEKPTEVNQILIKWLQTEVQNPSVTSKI
# [6] = biological target: T2, human FAAH; assay: FAAH fluorescent inhibition assay; format: biochemical
difference in potency on sEH ([1]; compared to 11) [fold],kinact [2] [s⁻¹],kinact/KI [2] [M⁻¹ s⁻¹],difference in potency on FAAH ([6]; compared to 11) [fold],SMILES,IC50 [1] [nM],Ki [2] [nM],intensity of the FAAH band (ABPP) [3],other serine hydrolase bands (ABPP) [4],IC50 [5] [nM],IC50 [6] [nM]
–,–,–,–,"O=C(Nc1cccnc1)N1CCC(Cc2cccc(Oc3ccc(C(F)(F)F)cn3)c2)CC1 [PF-3845, reference compound]",12000,3.5,reduced,"neither 11, 13, 14, 18, nor PF-3845 had any effect on the intensity of other bands",1200,0.65
< 3,0.000283,700000,< 3,O=C(Nc1ccc(C(F)(F)F)cc1F)N1CCC(Cc2cccc(Oc3ccc(C(F)(F)F)cn3)c2)CC1 [compound 18],–,24,does not appear to fully inhibit the band corresponding to FAAH,"neither 11, 13, 14, 18, nor PF-3845 had any effect on the intensity of other bands",360,–
